Assay results reported in ChEMBL document CHEMBL2169794, “Induction of apoptosis by 3-amino-6-(3-aminopropyl)-5,6-dihydro-5,11-dioxo-11H-indeno[1,2-c]isoquinoline via modulation of MAPKs (p38 and c-Jun N-terminal kinase) and c-Myc in HL-60 human leukemia cells” (J Nat Prod, 2012).
Active and inactive are the calls of the source. No cut-off for these calls is given here.

Key:
[1] = tested on: HL-60; assay: Induction of apoptosis in human HL60 cells assessed as early apoptotic cells level at 2 uM incubated for 24 hrs by annexinV/7-AAD double staining based flow cytometry (reference value: 3.68%); type: functional
[2] = tested on: HL-60; assay: Induction of apoptosis in human HL60 cells assessed as viable cells level at 2 uM incubated for 24 hrs by annexinV/7-AAD double staining based flow cytometry (reference value: 92.44%); type: functional
[3] = tested on: HL-60; assay: Induction of apoptosis in human HL60 cells assessed as viable cells level at 1 uM incubated for 24 hrs by annexinV/7-AAD double staining based flow cytometry (reference value: 92.44%); type: functional
[4] = tested on: HL-60; assay: Cell cycle arrest in human HL60 cells assessed as accumulation at subG0/G1 phase at 1 uM by NIM-DAPI staining based flow cytometry (reference value: 2.8 +/- 0.8%); type: functional
[5] = tested on: HL-60; assay: Cell cycle arrest in human HL60 cells assessed as accumulation at subG0/G1 phase at 0.5 uM by NIM-DAPI staining based flow cytometry (reference value: 2.8 +/- 0.8%); type: functional
[6] = tested on: HL-60; assay: Cell cycle arrest in human HL60 cells assessed as accumulation at subG0/G1 phase at 0.25 uM by NIM-DAPI staining based flow cytometry (reference value: 2.8 +/- 0.8%); type: functional
[7] = tested on: HL-60; assay: Cell cycle arrest in human HL60 cells assessed as accumulation at subG0/G1 phase at 0.125 uM by NIM-DAPI staining based flow cytometry (reference value: 2.8 +/- 0.8%); type: functional
[8] = tested on: HL-60; assay: Cell cycle arrest in human HL60 cells assessed as accumulation at subG0/G1 phase at 0.0625 uM by NIM-DAPI staining based flow cytometry (reference value: 2.8 +/- 0.8%); type: functional
[9] = tested on: HL-60; assay: Cell cycle arrest in human HL60 cells assessed as accumulation at G2/M phase at 0.5 uM by NIM-DAPI staining based flow cytometry (reference value: 13.2 +/- 2.8%); type: functional
[10] = tested on: HL-60; assay: Cell cycle arrest in human HL60 cells assessed as accumulation at G2/M phase at 0.25 uM by NIM-DAPI staining based flow cytometry (reference value: 13.2 +/- 2.8%); type: functional
[11] = tested on: HL-60; assay: Cell cycle arrest in human HL60 cells assessed as accumulation at G2/M phase at 0.125 uM by NIM-DAPI staining based flow cytometry (reference value: 13.2 +/- 2.8%); type: functional
[12] = tested on: HL-60; assay: Antiproliferative activity against human HL60 cells after 96 hrs by MTT assay; type: functional, cell-based; conditions: HL-60, 96 h
Method in brief: (§1)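 HL-60 cells seeded at 2×10^4 per well, treated after 24 h with serial dilutions (0.0625-1 µM) for 24, 48, 72 or 96 h; DMSO 0.1% vehicle control. MTT added (final 500 µg/mL) for 4 h, formazan dissolved in DMSO, OD at 540 nm. Inhibition calculated relative to vehicle control after subtracting time-zero reading; IC50 by curve fitting; n = 6 per group.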

[13] = tested on: HL-60; assay: Antiproliferative activity against human HL60 cells after 72 hrs by MTT assay; type: functional, cell-based; conditions: HL-60, 72 h; method in brief: as §1
[14] = tested on: HL-60; assay: Antiproliferative activity against human HL60 cells after 48 hrs by MTT assay; type: functional, cell-based; conditions: HL-60, 48 h; method in brief: as §1
[15] = tested on: HL-60; assay: Reduction in mitochondrial transmembrane electric potential in human HL60 cells 1 uM incubated for 96 hrs by DiOC6(3) dye staining based flow cytometry; type: functional, cell-based
Method in brief: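 HL-60 cells given DMSO vehicle or 1 µM test agent for 96 h, then loaded with 100 nM DiOC6(3) for 30 min at 37 °C. After washing and resuspension in PBS, the cells were read at once by flow cytometry in FL-1.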

[16] = tested on: HL-60; assay: Antiproliferative activity against human HL60 cells after 24 hrs by MTT assay; type: functional, cell-based; conditions: HL-60, 24 h; method in brief: as §1
[17] = tested on: HL-60; assay: Cell cycle arrest in human HL60 cells assessed as accumulation at G2/M phase at 0.0625 uM by NIM-DAPI staining based flow cytometry (reference value: 13.2 +/- 2.8%); type: functional
[18] = tested on: HL-60; assay: Induction of apoptosis assessed as increase in caspase 3/7 enzyme activity in human HL60 cells at 1 uM incubated for 24 to 72 hrs by luminometry relative to untreated control; type: functional
Method in brief: (§2)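 HL-60 cells treated with serial dilutions in 96-well plates for 24, 48 and 72 h. Luminogenic caspase-3/7, caspase-8 or caspase-9 substrate reagent added for 3 h at room temperature, then luminescence read. Results are expressed as fold over DMSO vehicle control.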

[19] = tested on: HL-60; assay: Down regulation of c-Myc protein expression in human HL60 cells at 1 uM after 2 hrs by Western blot method; type: functional, cell-based
Method in brief: (§3)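 HL-60 cells exposed to 1 µM test agent for the indicated times, then lysed. 15 µg protein run on 12% SDS-PAGE, blotted to PVDF, probed overnight at 4 °C with antibodies to phospho- or total ERK1/2, p38 (Thr180/Tyr182), SAPK/JNK (Thr183/Tyr185) or c-Myc. HRP secondary, chemiluminescent read-out.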

[20] = target: MAP kinase p38 (Homo sapiens) (UniProt O15264+Q15759+Q16539+P53778); assay: Induction of p38 MAPK phosphorylation in human HL60 cells at 1 uM incubated for 1 to 24 hrs by Western blot method; type: cell-based; conditions: HL-60; method in brief: as §3
[21] = target: c-Jun N-terminal kinase, JNK (Homo sapiens) (UniProt P45983+P53779+P45984); assay: Induction of JNK phosphorylation in human HL60 cells at 1 uM incubated for 1 to 24 hrs by Western blot method; type: cell-based; conditions: HL-60; method in brief: as §3
[22] = tested on: HL-60; assay: Effect on total p38MAPK protein expression in human HL60 cells at 1 uM incubated for 1 to 24 hrs by Western blot method; type: functional, cell-based; method in brief: as §3
[23] = tested on: HL-60; assay: Effect on total SAPK/JNK protein expression in human HL60 cells at 1 uM incubated for 1 to 24 hrs by Western blot method; type: functional, cell-based; method in brief: as §3
[24] = tested on: HL-60; assay: Effect on total ERK1/2 protein expression in human HL60 cells at 1 uM incubated for 1 to 24 hrs by Western blot method; type: functional, cell-based; method in brief: as §3
[25] = tested on: HL-60; assay: Induction of apoptosis assessed as increase in caspase 8 enzyme activity in human HL60 cells at 1 uM incubated for 24 to 72 hrs by luminometry relative to untreated control; type: functional, cell-based; method in brief: as §2
[26] = tested on: HL-60; assay: Induction of apoptosis assessed as increase in caspase 9 enzyme activity in human HL60 cells at 1 uM incubated for 24 to 72 hrs by luminometry relative to untreated control; type: functional; method in brief: as §2
[27] = tested on: HL-60; assay: Induction of cleaved caspase 7 expression in human HL60 cells at 0.25 to 2 uM incubated for 24 hrs by Western blotting method; type: functional, cell-based
Method in brief: (§4)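 HL-60 cells exposed for 24 h to the stated concentrations and lysed; protein measured by Bradford. Lysate (15 µg) run on 12% SDS-PAGE and transferred to PVDF. Blocked in 5% milk/TBST for 1 h, primary antibody overnight at 4 °C, HRP secondary for 2 h at room temperature, chemiluminescent detection.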

[28] = tested on: HL-60; assay: Induction of cleaved caspase 3 expression in human HL60 cells at 0.25 to 2 uM incubated for 24 hrs by Western blotting method; type: functional, cell-based; method in brief: as §4
[29] = tested on: HL-60; assay: Induction of PARP cleavage in human HL60 cells 2 uM incubated for 24 hrs by Western blot method; type: functional, cell-based; method in brief: as §4
[30] = tested on: HL-60; assay: Induction of PARP cleavage in human HL60 cells 1 uM incubated for 24 hrs by Western blot method; type: functional, cell-based; method in brief: as §4
[31] = tested on: HL-60; assay: Induction of apoptosis in human HL60 cells assessed as necrotic cells level at 2 uM incubated for 24 hrs by annexinV/7-AAD double staining based flow cytometry (reference value: 3.45%); type: functional
[32] = tested on: HL-60; assay: Induction of apoptosis in human HL60 cells assessed as necrotic cells level at 1 uM incubated for 24 hrs by annexinV/7-AAD double staining based flow cytometry (reference value: 3.45%); type: functional
[33] = tested on: HL-60; assay: Induction of apoptosis in human HL60 cells assessed as late apoptotic cells level at 2 uM incubated for 24 hrs by annexinV/7-AAD double staining based flow cytometry (reference value: 0.43%); type: functional
[34] = tested on: HL-60; assay: Induction of apoptosis in human HL60 cells assessed as late apoptotic cells level at 1 uM incubated for 24 hrs by annexinV/7-AAD double staining based flow cytometry (reference value: 0.43%); type: functional
[35] = tested on: HL-60; assay: Induction of apoptosis in human HL60 cells assessed as early apoptotic cells level at 1 uM incubated for 24 hrs by annexinV/7-AAD double staining based flow cytometry (reference value: 3.68%); type: functional

IC50 [12]: 86 nM
IC50 [13]: 150 nM
IC50 [14]: 350 nM
IC50 [16]: 800 nM
Activity [20]: Active
Activity [21]: Active
Structure (SMILES): Cl.Cl.NCCCn1c2c(c3ccc(N)cc3c1=O)C(=O)c1ccccc1-2
Activity [1]: 51.56%
Activity [2]: 37.6%
Activity [3]: 57.62%
Activity [4]: 26.5%
Activity [5]: 11.1%
Activity [6]: 6.1%
Activity [7]: 6%
Activity [8]: 4.6%
Activity [9]: 27.6%
Activity [10]: 45%
Activity [11]: 39.6%
Activity [15]: Active
Activity [17]: 22%
fold change (FC) [18]: 12.6
Activity [19]: Active
Activity [22]: inactive
Activity [23]: inactive
Activity [24]: inactive
Activity [25]: inactive
fold change (FC) [26]: 7.8
Activity [27]: Active
Activity [28]: Active
Activity [29]: Active
Activity [30]: Active
Activity [31]: 4.57%
Activity [32]: 2.99%
Activity [33]: 6.27%
Activity [34]: 5.21%
Activity [35]: 34.18%
